Measured values collected from several papers.
Lines come from different studies, so protocols differ.
ULK1: Serine/threonine-protein kinase ULK1 (ULK1, Homo sapiens, UniProt O75385)
CDKL1: Cyclin-dependent kinase-like 1 (CDKL1, Homo sapiens, UniProt Q00532)
MAP3K11: Mitogen-activated protein kinase kinase kinase 11 (MAP3K11, Homo sapiens, UniProt Q16584)

SMILES	target	test	conditions	measurement	value
c1cc(-c2nnc3scnn23)ccn1	Type II inositol 1,4,5-trisphosphate 5-phosphatase (Homo sapiens, UniProt P32019)	enzyme activity, inhibitor		Emax	100%
Nc1ncnc2occ(-c3ccc(NC(=O)Nc4cc(C(F)(F)F)ccc4F)cc3)c12	Myosin-IIIa (MYO3A, Homo sapiens, UniProt Q8NEV4)	cell-free assay	20 µM	remaining signal	0.05%
CN1CCc2cc(Nc3ncc(C4CC4)c(NCCCNC(=O)C4CCC4)n3)ccc2C1	ULK1	enzyme activity, inhibitor, radiometric	1 µM	remaining activity	1%
Cc1cc(NC(=O)c2cccc3cc(-c4cccc5[nH]nc(N)c45)ccc23)ccc1F	Hepatocyte growth factor receptor (MET, Homo sapiens, UniProt P08581, D1228H)	enzyme activity, inhibitor	0.1 µM	activity vs control	145%
FC(F)(F)Oc1cccc(-c2cnc3ccc(-c4ccncc4)nn23)c1	Mitogen-activated protein kinase kinase kinase 1 (MAP3K1, Homo sapiens, UniProt Q13233)	enzyme activity, inhibitor, radiometric	5 µM	activity vs control	94%
Cn1c2c(c3ccc(Cl)c(Cl)c31)C(C#N)C1(CCOCC1)NC2=O (stereo not shown)	CDKL1	thermal stability, DSF	10 µM	ΔTm	-0.1 °C
Cc1nn(CC(F)(F)F)cc1Nc1ncc(Br)c(NCCc2cnc[nH]2)n1	ULK1	enzyme activity, inhibitor, radiometric	1 µM	remaining activity	20%
CN1CCC2(CC1)NC(=O)c1c(c3ccc(Cl)c(Cl)c3n1C)C2C#N (racemic)	CDKL1	thermal stability, DSF	10 µM	ΔTm	0 °C
NS(=O)(=O)c1ccc(CNc2nc(Nc3cccc(CN4CCOCC4)c3)ncc2C2CC2)cc1	MAP3K11	enzyme activity, inhibitor, radiometric	1 µM	remaining activity	68%
Cn1c2c(Cl)c(Cl)ccc2c2cc[nH]c(=O)c21	CDKL1	thermal stability, DSF	10 µM	ΔTm	-0.1 °C
Cc1cnc(NC2CCOCC2)nc1-n1cnc(C(=O)NC(CN)c2cc(F)cc(Cl)c2)c1 (stereo not shown)	Mitogen-activated protein kinase 1 (Mapk1, Mus musculus, UniProt P63085)	enzyme activity, inhibitor, radiometric	1 µM	remaining activity	1%
CCN1CCC2(CC1)NC(=O)c1c(c3ccc(Cl)c(Cl)c3n1C)C2C#N (racemic)	CDKL1	thermal stability, DSF	10 µM	ΔTm	-0.1 °C
O=C(NCCCNc1nc(Nc2cccc(CN3CCOCC3)c2)ncc1C1CC1)C1CCC1	ULK1	enzyme activity, inhibitor, radiometric	1 µM	remaining activity	9%
Cc1ccc(NC(=O)c2ccc(C)c(C(F)(F)F)c2)cc1C#Cc1nn(C2CCC(O)CC2)c2ncnc(N)c12 (stereo not shown)	Hepatocyte growth factor receptor (MET, Homo sapiens, UniProt P08581, Y1230H)	cell-free assay	10 µM	remaining signal	123%
Cn1c2c(c3ccccc31)C(C#N)C(C)(C)NC2=O (stereo not shown)	CDKL1	thermal stability, DSF	10 µM	ΔTm	-0.1 °C
NS(=O)(=O)c1ccc(CNc2ccnc(Nc3cccc(CN4CCOCC4)c3)n2)cc1	MAP3K11	enzyme activity, inhibitor, radiometric	1 µM	remaining activity	95%
